Insulin prom act – TRM-6 insulin promoter activation. TRM-6 cells (human fetal islet line), insulin promoter eGFP reporter, imaging; plate-scaled: unstimulated 0, stimulated control 100. activation, % at 2 µM. 130,000 tested, 0.81% active;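 active = activation at 2 µM above a set limit, confirmed on inspection of the cell images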;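 also: share of cells whose green reporter signal exceeds an intensity cutoff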
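Material: TRM-6 insulin promoter–eGFP reporter cells. Buffer or medium: Low-glucose (5.5 mM) medium with tamoxifen. Probe or stimulus: tamoxifen at 0.75 µM added at seeding for reporter induction. Times: tamoxifen pre-incubation 15 h overnight, then compound exposure 48 h at 37 °C. Detection: high-content imaging of fixed cells with Hoechst nuclear stain.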
* hit, by the source's call. Shown is part of a subset that was picked to be rich in hits.

SMILES	Insulin prom act
COCCN(CC(=O)NCC1CCCO1)C(=O)CCC(=O)Nc1ccccn1 (stereo not drawn)	113
Cc1ccc(S(=O)(=O)NCCNC(=O)C2CCCNC2=O)cc1 (stereo not drawn)	-8
CCOC(=O)c1oc2ccc(S(=O)(=O)Nc3ccc4c(c3)n(C)c(=O)n4C)cc2c1C	6
CCCC(=O)C1=C(O)C(C(=O)OC)C(C)(C)CC1=Nc1cccc2ccccc12 (stereo not drawn)	106
O=C(O)CC(NC(=O)c1ccc2c(c1)OCO2)c1cccc([N+](=O)[O-])c1 (stereo not drawn)	464*
O=S(=O)(NCC1CCCO1)c1ccc(S(=O)(=O)N2CCCC2)cc1 (stereo not drawn)	3
O=C(Nc1nccc(-c2cccs2)n1)c1ccccc1Cl	-3
CCn1c(=O)n(CC)c2cc(S(N)(=O)=O)c(C)cc21	525*
Cc1nc(NCCc2ccccc2)c2oc3ccccc3c2n1	-69
COc1cc(CCNc2ccc3nnc(-c4ccccc4)n3n2)cc(OC)c1OC	-2
O=C1CSC(c2ccccc2)N1CC(O)c1ccc([N+](=O)[O-])cc1 (stereo not drawn)	-6
O=C(NC1CCCCC1)c1cc([N+](=O)[O-])[nH]n1	0
CCOC(=O)c1c(C)[nH]c(C)c1C(=O)CSc1ncccn1	-3
CC(=O)Oc1ccc(C(=O)Nc2cc(C)ccc2NC(=O)COc2ccccc2)cc1	-3
CNS(=O)(=O)c1cc(OC)ccc1OC	115
O=C(CNC(=O)c1ccc(S(=O)(=O)N2CCCCC2)cc1)N/N=C/c1ccco1	114
Cc1ccc(S(=O)(=O)Nc2cccc(NC(=O)CN3CCCCC3)c2)cc1	0
CC(=O)N1C2CCCCC2S[C@H]2CCCCC21 (stereo partly drawn)	200*
Cc1ccc(S(=O)(=O)NC2=NCN(C3CCCCC3)CN2)cc1	125*
CN(C)N1C(N)=C(C#N)C(c2cccc3ccccc23)C2=C1CC(c1ccccc1)CC2=O (stereo not drawn)	-5
Nc1nnc(SCC(=O)N2CCN(Cc3ccccc3)CC2)s1	0
CCNC(=O)c1ccc2c(c1)C1C3CCC(C3)C1C(c1ccccc1)N2 (stereo not drawn)	8
CCN(CCCNC(=O)CCCOc1cc(=O)n(C)c2ccccc12)Cc1ccccc1	0
O=CN1CCN(C(=O)c2ccc(-c3nc4ccccc4s3)s2)CC1	7
CCOCCCNC(=O)CN(Cc1ccc(Cl)cc1)S(C)(=O)=O	189
SMILES	Insulin prom act
COn1c(SCc2ccc(Cl)cc2)nc2ccccc2c1=O	77*
c1ccc(CSCc2nc3ccccc3[nH]2)cc1	-76
O=C(Nc1nc(SCc2ccc(F)cc2)ns1)c1ccco1	94
CN(Cc1cccs1)CC(O)COCc1ccco1 (stereo not drawn)	-5
O=S(=O)(c1ccc(S(=O)(=O)N(Cc2ccccc2)Cc2ccco2)cc1)N1CCCC1	494*
C=CCn1cc(C(=O)OC)c(=O)c2cc(S(=O)(=O)N3CCC(C)CC3)ccc21	0
CC(=O)N1CCN(c2ncnc3sc(-c4ccccc4)cc23)CC1	4
Nc1nc(CN2CCN(c3ccccn3)CC2)nc(Nc2ccc(Cl)cc2)n1	0
O=C(Nc1nnc(-c2cccs2)o1)c1ccc(S(=O)(=O)N2CCOCC2)cc1	6
O=S(=O)(NCc1ccco1)N1CCOCC1	494*
CCC(CO)NC1=CC(=O)CCC1 (stereo not drawn)	0
Cc1cc(Nc2ccccc2C(=O)O)nc2nc3ccccc3c(=O)n12	146*
CCOC(=O)CSc1nc(C(C)(C)C)cc(C(F)(F)F)c1C#N	-7
CC(C)OCCCn1c(SCC(=O)N2CCc3ccccc32)nc2ccccc2c1=O	3
O=C(Cn1cccc1C(=O)c1ccccc1)NCCC1=CCCCC1	0
CCOC(=O)C(NC(=O)c1ccc(OC)cc1)(OCC1(CC)COC1)C(F)(F)F (stereo not drawn)	-7
O=C(Nc1ccc(F)cc1F)c1cc(=O)n(-c2ccccc2)c(=O)[nH]1	0
Cc1cccc(OCCOc2ccc(/C=N/NC(=O)Cc3nnc(N)s3)cc2)c1	9
CC(C)OP(=O)(c1ccc(N(C)C)cc1)C(O)c1ccncc1 (stereo not drawn)	-8
O=C(CSCc1ccc(Cl)cc1)NCC1CCCO1 (stereo not drawn)	9
CCc1nnc(NC(=O)c2nc3nc(C)cc(C)n3n2)s1	-5
Cc1c(NC(=O)CSc2nnnn2-c2ccc(F)cc2)c(=O)n(-c2ccccc2)n1C	0
O=c1[nH]c2ccc(N=Cc3c(O)ccc4cc(Br)ccc34)cc2[nH]1	-6
COC(=O)c1cc2sccc2n1CC(=O)N1CCCc2ccccc21	193*
Cc1c(N2C(=O)C(C)SC23C(=O)Nc2ccccc23)c(=O)n(-c2ccccc2)n1C (stereo not drawn)	3
SMILES	Insulin prom act
CCOC(=O)c1c(C)n(C)c2cc(CN(C)C)c(O)c(S(=O)(=O)c3ccccc3)c12	0
C=CCNC(=S)/C(=C(/[O-])c1ccccc1Br)[n+]1ccccc1	0
COc1ccc(CCn2c(-n3nc(C)cc3C)nc3c2c(=O)[nH]c(=O)n3C)cc1	-5
CC1Cc2cc(/C(O)=C3/C(=O)C(=O)N(CCN4CCOCC4)C3c3cccc(O)c3)ccc2O1 (stereo not drawn)	467*
Cc1ccc(SCCCCN2C(=O)NC(C)(C)C2=O)cc1	379
CC(=O)Nc1ccc(C(=O)Nc2ccc(S(=O)(=O)NCC3CCCO3)cc2)cc1 (stereo not drawn)	-6
Cc1ccc(/C=C2\SC(=S)N(Cc3ccccc3)C2=O)o1	-10
COc1cccc(NC(=O)c2ocnc2C)c1	0
CCC(=O)N(Cc1ccco1)c1nc(-c2ccccc2)cs1	136*
CCCN(CCO)Cc1ccc2ccccc2c1	7
Clc1ccc(-c2noc(CCCOc3ccccc3)n2)cc1	8
CC12CCC(C(=O)N(CC(O)CN3CCCCC3)C1=O)C2(C)C (stereo not drawn)	-7
CCNc1nc(N)nc(-c2cc(Cl)ccc2O)n1	-62
Cn1cccc1C(=O)OCC(=O)c1cc2ccccc2o1	185*
CCOc1ccc(OCC)c(S(=O)(=O)NCc2cccnc2)c1	-5
O=C(COc1ccc(Cl)cc1)Nc1ccccc1C(=O)NCc1ccco1	438*
CC(=O)NC1(c2ccc(F)cc2)CCN(C(=O)Nc2ccc(F)cc2F)CC1	3
CC(C)CC1(C(=O)NCc2cc(F)cc(C(F)(F)F)c2)C=CCN1C(=O)c1ccccc1 (stereo not drawn)	152
CN(CC(=O)N1CCCC1)S(=O)(=O)c1ccc(Cl)cc1	6
Nc1nonc1NC(=O)CSc1nc2ccccc2s1	4
CC1SCC(=O)N(CC(=O)Nc2ccc3c(c2)OCCO3)C1=O (stereo not drawn)	6
CC(C)(C)c1ccc(/C=C/C(=O)N2CCCCC2)cc1	335*
Cc1cc(/C=C2/SC(=S)N(c3ccc([N+](=O)[O-])cc3)C2=O)c(C)n1-c1cccnc1	119
Cc1cc(N2CC(C(=O)NCc3cccs3)CC2=O)ccc1C(C)C (stereo not drawn)	0
CN(Cc1ccccc1)S(=O)(=O)c1ccc(Cl)c(C(=O)NCCc2ccccn2)c1	0
CCOC(=O)CCCn1ncn2c(cc3occc32)c1=O	7
COc1ccccc1-c1nc(C#N)c(NCc2ccc(F)cc2)o1	7

Screening data: PubChem BioAssay, Columbia University Molecular Screening Center
